Experimental findings from ChEMBL document CHEMBL2086268, “Synthesis, radiolabeling and initial in vivo evaluation of [(11)C]KSM-01 for imaging PPAR-α receptors” (Bioorg Med Chem Lett, 2012) are described below.

The structures appear in SMILES notation.

Details in all cases: in vivo, 1 h; call rule not given here
In data set [1] the test system is Kidney. Put plainly: Drug uptake in wild type mouse kidney at 170 uCi, iv after 60 mins by post-PET gamma counting analysis. Type of data set: ADME, organism-based. A digest of the protocol:
(§1)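 Biodistribution done after PET: tissues were collected after the 0–60 min dynamic scan following intravenous injection of the 11C-labelled tracer. Transgenic mice with about 15-fold ventricular PPAR-α overexpression were used alongside wild-type littermate controls. Uptake was expressed as %ID/g.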

Data set [2] relates to Blood. The data set is described as follows: Drug uptake in blood of MHC-PPARalpha overexpressing transgenic mouse at 170 uCi, iv after 60 mins by post-PET gamma counting analysis. Type of data set: ADME, organism-based. The gist of the method:
as §1

The subject of data set [3] is Blood. Put plainly: Drug uptake in wild type mouse blood at 170 uCi, iv after 60 mins by post-PET gamma counting analysis. The format is ADME, organism-based. The gist of the method: as §1
The subject of data set [4] is Kidney. Put plainly: Drug uptake in kidney of MHC-PPARalpha overexpressing transgenic mouse at 170 uCi, iv after 60 mins by post-PET gamma counting analysis. The format is ADME, organism-based. The gist of the method:
as §1

Data set [5] has as its system Spleen. Put plainly: Drug uptake in spleen of MHC-PPARalpha overexpressing transgenic mouse at 170 uCi, iv after 60 mins by post-PET gamma counting analysis. Type of data set: ADME, organism-based. The gist of the method: as §1
Data set [6] concerns Liver. The data set is described as follows: Drug uptake in liver of MHC-PPARalpha overexpressing transgenic mouse at 170 uCi, iv after 60 mins by post-PET gamma counting analysis. The format is ADME, organism-based. The gist of the method:
as §1

Data set [7] deals with Mus musculus. The data set is described as follows: Drug uptake in MHC-PPARalpha overexpressing transgenic mouse at 170 uCi, iv after 60 mins by microPET imaging analysis relative to wild type control. Type of data set: ADME, organism-based. A digest of the protocol:
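Transgenic mice overexpressing PPAR-α in heart (ventricular PPAR-α protein about 15-fold above wild-type) and wild-type littermate controls. Dynamic microPET imaging over 0–60 min after intravenous injection of the carbon-11-labelled radiotracer. Radiochemical purity >98%. Cardiac accumulation was quantified as standard uptake values (SUV) and compared with wild-type animals.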

For data set [8], the system named is Lung. Put plainly: Drug uptake in lungs of MHC-PPARalpha overexpressing transgenic mouse at 170 uCi, iv after 60 mins by post-PET gamma counting analysis. Type of data set: ADME, organism-based. A digest of the protocol: as §1
Data set [9] relates to Liver. Put plainly: Drug uptake in wild type mouse liver at 170 uCi, iv after 60 mins by post-PET gamma counting analysis. Type of data set: ADME, organism-based. The gist of the method:
as §1

A short description of data set [10]: Drug uptake in cardiac tissue of MHC-PPARalpha overexpressing transgenic mouse at 170 uCi, iv after 60 mins by post-PET gamma counting analysis. The format is ADME, organism-based, Heart. A digest of the protocol:
as §1

In data set [11] the test system is Liver. Put plainly: Drug uptake in liver of MHC-PPARalpha overexpressing transgenic mouse at 170 uCi, iv after 60 mins by microPET imaging analysis. The format is ADME, organism-based. A digest of the protocol: (§2)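 Dynamic microPET scan over 0–60 min after intravenous injection of the 11C-labelled tracer. Transgenic mice had cardiac-ventricle PPAR-α protein about 15-fold above wild-type littermates. Data were analysed as standard uptake values (SUV).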

Data set [12] relates to Lung. The data set is described as follows: Drug uptake in wild type mouse lungs at 170 uCi, iv after 60 mins by post-PET gamma counting analysis. The format is ADME, organism-based. A digest of the protocol:
as §1

A short description of data set [13]: Drug uptake in wild type mouse cardiac tissue at 170 uCi, iv after 60 mins by post-PET gamma counting analysis. The format is ADME, organism-based, Heart. The gist of the method:
as §1

Data set [14] relates to Heart. The data set is described as follows: Drug uptake in heart of MHC-PPARalpha overexpressing transgenic mouse at 170 uCi, iv after 60 mins by microPET imaging analysis. The format is ADME, organism-based. The gist of the method:
as §2

Data set [15] deals with Muscle tissue. The data set is described as follows: Drug uptake in wild type mouse muscle at 170 uCi, iv after 60 mins by post-PET gamma counting analysis. The format is ADME, organism-based. The gist of the method: as §1
Data set [16] concerns Spleen. Put plainly: Drug uptake in wild type mouse spleen at 170 uCi, iv after 60 mins by post-PET gamma counting analysis. Type of data set: ADME, organism-based. A digest of the protocol:
as §1

For data set [17], the system named is Muscle tissue. Put plainly: Drug uptake in muscle of MHC-PPARalpha overexpressing transgenic mouse at 170 uCi, iv after 60 mins by post-PET gamma counting analysis. Type of data set: ADME, organism-based. A digest of the protocol:
as §1

Regarding `CC(C)(Sc1ccc(CCN(CCCCC2CCCCC2)C(=O)Nc2ccc(O[11CH3])cc2)cc1)C(=O)O`, the Drug uptake in data set [1] worked out at 2.01 % ID/g; in [2] it was 0.42 % ID/g; in [3], 0.42 % ID/g; in [4], 2.58 % ID/g; in data set [5] it was 1.33 % ID/g; in data set [6] it was 55.3 % ID/g. Besides, the Drug uptake is listed as 2.65 % ID/g in data set [8]; 60.69 % ID/g in data set [9]; 1.09 % ID/g in data set [10]; “Active” in [11]; 2.11 % ID/g in data set [12]; 0.479 % ID/g in [13]. Further, the Drug uptake result in data set [14] is “Active”; in data set [15] it was 0.35 % ID/g; in [16] it was 1.55 % ID/g; in [17] it was 0.36 % ID/g. Moreover, in [7], the “fold change (FC)” value is reported as 2.
